Source: PubChem
In the library only some 2.4% were active in any assay of this set; here they are far more common.
MC4R barr agon – activates human MC4R beta-arrestin recruitment. activation, % at 8.9 µM. AID 540308. U2OS MC4R beta-arrestin complementation, luminescence; percent of melanotan II response, DMSO zero. actives 0.98% (n = 360,000). P32245;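 active = activation above a per-plate cutoff, the mean activation of sample wells on that plate plus 3 SD, cut at about 8% in these data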
Target sequence (P32245 whole entry, looked up): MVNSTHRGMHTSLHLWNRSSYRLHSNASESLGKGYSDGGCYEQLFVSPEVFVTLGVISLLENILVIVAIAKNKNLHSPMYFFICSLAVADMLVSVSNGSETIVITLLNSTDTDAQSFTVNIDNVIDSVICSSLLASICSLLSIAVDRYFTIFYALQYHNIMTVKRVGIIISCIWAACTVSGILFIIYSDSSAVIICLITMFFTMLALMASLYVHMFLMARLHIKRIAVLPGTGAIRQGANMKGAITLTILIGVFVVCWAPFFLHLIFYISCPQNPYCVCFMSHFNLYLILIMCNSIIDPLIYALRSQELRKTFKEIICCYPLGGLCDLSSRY
MOR-DOR inv ag – inverse agonist of human OPRM1-OPRD1 heterodimerization; P35372+P41143; cell-based MOR-DOR heterodimer luminescence, inverse agonism; inhibition, % at 9.3 µM; AID 504357; actives 0.21% (n = 340,000); in the data active = inhibition above about 22%, passing the limit was not always enough;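 also: 0% = cells with DMSO and 100% = wells without cells with DMSO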
HTR5A ag ctr – counter-screen for OPRM1-OPRD1 agonists: human HTR5A agonism | P47898 | HTR5A agonist assay, luminescence, cell-based | activation, % at 9.3 µM | actives 0.61% (n = 340,000) | AID 504692; in the data active = activation mostly above about 9.5%, no sharp cut-off; inactive = mostly below about 7.6%;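 also: 0% = cells with vehicle only and 100% = reference agonist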
Target sequence (P47898 whole entry, looked up): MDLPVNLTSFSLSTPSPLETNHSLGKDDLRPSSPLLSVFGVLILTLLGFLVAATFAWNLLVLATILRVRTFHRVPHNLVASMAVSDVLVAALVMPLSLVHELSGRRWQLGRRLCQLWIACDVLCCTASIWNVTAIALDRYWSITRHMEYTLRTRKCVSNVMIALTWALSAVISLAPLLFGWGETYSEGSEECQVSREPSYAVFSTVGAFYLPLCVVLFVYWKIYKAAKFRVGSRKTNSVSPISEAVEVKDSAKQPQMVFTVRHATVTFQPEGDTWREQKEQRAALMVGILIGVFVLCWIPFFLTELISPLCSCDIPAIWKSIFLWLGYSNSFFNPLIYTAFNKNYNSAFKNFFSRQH
HTR5A inv ag – counter-screen for OPRM1-OPRD1 inverse agonists: human HTR5A inverse agonism; P47898; HTR5A cell line, luminescence; inhibition, % at 9.3 µM; actives 0.083% (n = 340,000); AID 504634; in the data active = inhibition mostly above about 23%, no sharp cut-off; inactive = mostly below about 18%;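 also: 0% = cells with DMSO and 100% = no-cell wells with DMSO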
OPRM1-OPRD1 ag – OPRM1-OPRD1 heterodimerization agonism; P35372+P41143; cells, luminescence; activation, % at 9.3 µM; actives 0.3% (n = 340,000); in the data active = activation above about 18%;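 also: 0% = vehicle-treated cells and 100% = reference agonist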
MC4R antagonist – blocks human MC4R cAMP signaling; P32245; inhibition, % at 6.5 µM; MC4R-expressing cells, MTII-stimulated cAMP, LANCE TR-FRET; actives 0.48% (n = 360,000);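 active = inhibition above its plate's cutoff, the mean of tested wells on that plate plus 3 SD, cut at about 29% in these data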;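 also: 0% = Melanotan II alone and 100% = Melanotan II plus saturating MCL0020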
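Material – human MC4R-expressing U2OS cells · Repeats – no replicates · Detection – TR-FRET with Eu-cAMP and labeled anti-cAMP, 671 nm · Times – compound 30 min, challenge 1 h, detection 1 h · Compound – single nominal compound dose of 6.5 µM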
cAMP nonselect – counter-screen for MC4R antagonists: nonselective cAMP signaling inhibitors. shares compounds with MC4R antagonist. parental U2OS, forskolin cAMP, LANCE TR-FRET. inhibition, % at 6.5 µM. actives 26% (n = 1,600). AID 602193;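 active = mean inhibition over triplicates above the low-control well mean plus 3 SD, set per campaign, cut at about 13% in these data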;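 also: signal is single emission at 671 nm which falls as cellular cAMP rises; 0% = forskolin-stimulated wells and 100% = buffer without forskolin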
MC4R antag conf – human MC4R cAMP antagonism confirmation; shares compounds with MC4R antagonist; MC4R-expressing cells, MTII-stimulated cAMP, TR-FRET; inhibition, % at 6.5 µM; actives 27% (n = 1,600); AID 602195; in the data active = inhibition above about 29%;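 also: 0% = agonist stimulated wells alone and 100% = agonist stimulated wells plus saturating reference antagonist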
* marks the source's active call; other numbers are inactive results; x = not tested or not shown.

SMILES	MC4R barr agon	MOR-DOR inv ag	HTR5A ag ctr	HTR5A inv ag	OPRM1-OPRD1 ag	MC4R antagonist	cAMP nonselect	MC4R antag conf
CCN(C[C@H]1N[C@@](Cc2ccccc2)(C(=O)OC)[C@H]2C(=O)N(Cc3ccccc3)C(=O)[C@@H]12)S(=O)(=O)c1ccc(C(F)(F)F)cc1	2.5	-26.1	-1.7	6.3	5.6	37.5*	0.8	1.1
O=C(NCC(c1cccs1)N1CCOCC1)c1cnc(Cl)c(Cl)c1 (stereo unspecified)	-4.0	10.6	-1.4	3.6	-2.5	30.2*	17.4*	37.8*
CC1CCCCN1S(=O)(=O)c1ccc(C(=O)Nc2nnc(C3CC3)o2)cc1 (stereo unspecified)	-4.6	19.5	-2.1	7.9	-3.4	-5.1	x	x
O=C1CCCC(=O)N1CCCCCCN1C(=O)CCCC1=O	-0.5	x	x	x	x	23.6	x	x
COC(=O)c1ccc(NC(=O)c2ccc(NS(=O)(=O)c3cccc4cccnc34)cc2)cc1	2.4	10.7	1.2	-4.2	-2.4	29.7*	-0.7	2.5
CCOC(=O)C1CCCN(S(=O)(=O)c2cnc(Cl)c(Br)c2)C1 (stereo unspecified)	-1.7	-1.9	0.1	3.4	0.4	52.4*	14.8*	37.6*
CC(=O)N/C(=C\c1ccccc1)C(=O)OCc1ccc(C)cc1	-1.1	1.2	3.2	-3.3	-0.2	12.9	x	x
CC(C)NC(=O)C1CCN(C(=O)c2cc3sccc3n2Cc2ccc(F)cc2)CC1	0.7	-16.4	-5.9	15.6	2.6	32.2*	2.5	5.7
O=C(NCc1cccnc1)C1CCN(S(=O)(=O)c2cc([N+](=O)[O-])ccc2Cl)CC1	-2.2	-20.8	1.8	-6.9	4.8	-1.6	x	x
CC1=C/C(=C(/c2cc(C)c(O)c(Br)c2)c2ccccc2S(=O)(=O)O)C=C(Br)C1=O	-4.0	19.6	-5.4	21.1	-3.5	0.6	x	x
CCOC(=O)c1ccc(N/C=C/C(=O)C(C)(C)C)cc1	2.0	-33.3	-8.5	22.1	6.5	30.5*	0.3	0.1
O=C(CCn1nnc2ccccc21)OCC(=O)c1ccc(F)cc1	-0.1	-8.3	3.5	-3.6	1.0	2.2	x	x
COc1ccc(CNC(=O)CCN2C(=O)c3ccncc3C2=O)cc1OC	1.3	3.8	-1.7	0.2	-0.7	33.5*	-1.2	-14.0
CCC(Sc1nc2n[nH]c(C)c2c(=N)n1-c1ccc(C)c(Cl)c1)C(=O)N1CCOCC1 (stereo unspecified)	0.0	-0.3	4.4	-11.1	0.1	29.4*	6.5	34.6*
CCC[C@@H](CN1CCC[C@H]1CN1C(N)=NC[C@H]1C(C)C)N1C[C@@H](Cc2ccccc2)N(CCCC2CCCC2)C1=N	2.4	1.1	0.5	-1.9	-0.2	10.6	x	x
CCc1nc(SCC(=O)Nc2nc3c(s2)CCCC3)c2ccccc2n1	1.8	-11.1	-4.5	13.7	2.2	32.6*	17.2*	46.6*
Cc1ccccc1CN1CCC(Oc2ccc(C(=O)N3CCCC3)cc2)CC1	0.3	6.1	5.9	6.7	-1.1	28.7*	-0.5	-3.0
O=C(O)COCC(=O)N1CCN(c2cc(C(F)(F)F)nc3ccccc23)CC1	-1.2	11.2	5.6	-21.6	-1.9	1.3	x	x
CS(=O)(=O)N1CCc2cc(C(=O)Nc3ccc(O)cc3)ccc21	2.4	1.8	0.4	-1.1	-0.3	10.8	x	x
S=c1nc[nH]c2c1ncn2C1CCCO1 (stereo unspecified)	-1.4	12.2	-4.5	16.5	-2.4	8.4	x	x
CC(=O)Nc1ccc2nc(NC(=O)C(Cl)(Cl)Cl)sc2c1	0.1	14.2	0.1	14.4	-2.7	29.1*	-3.9	-18.5
COC(=O)C(Cc1ccccc1)NC(=O)c1ccc(C)cc1 (stereo unspecified)	-1.6	-6.4	3.7	11.2	0.9	0.6	x	x
CCOC(=O)N1CCN(C(=O)c2cn(CC)c3ccc(S(=O)(=O)N4CCC(C)CC4)cc3c2=O)CC1	-1.6	13.7	-2.5	6.2	-2.6	-0.4	x	x
O=C1COc2ccc(C(=O)COC(=O)c3ncc(Cl)c(Cl)c3Cl)cc2N1	4.7	-20.1	-2.3	12.1	3.0	29.4*	1.9	1.2
COc1cc(N=Nc2ccc(Br)cc2)cc(C=O)c1O	-2.1	x	x	x	x	34.0*	-4.9	-4.5
SMILES	MC4R barr agon	MOR-DOR inv ag	HTR5A ag ctr	HTR5A inv ag	OPRM1-OPRD1 ag	MC4R antagonist	cAMP nonselect	MC4R antag conf
Cc1ccc(S(=O)(=O)N(C)C)cc1NC(=O)Cn1c(CN2CCOCC2)nc2ccccc2c1=O	-3.3	4.3	1.0	-2.9	-0.8	35.5*	-0.2	6.0
COCCCn1c(SCC(=O)N2CCc3ccccc32)nnc1-c1ccco1	-1.5	4.2	4.3	-11.4	-0.7	-0.2	x	x
Cc1c(C(=O)NCCSCc2ccccc2)cccc1[N+](=O)[O-]	0.3	-9.4	0.2	-0.6	1.8	35.1*	2.6	-4.7
Cc1cc(C(=O)c2ccc(Cl)cc2)c(NC(=O)CCl)s1	-0.3	-20.6	2.0	-25.6	4.0	40.6*	23.6*	64.9*
Cc1cccc2c1N(CCCOc1ccccc1)C(=O)C2=O	1.5	26.0	-3.4	-22.5	-4.5	-5.6	x	x
COC(=O)c1c(NC(=O)COC(=O)c2ccc(O)cc2)sc2c1CCCCC2	2.5	0.3	1.1	20.6	0.0	29.6*	-1.1	5.7
COc1ccc(C(=O)CNc2ccccc2CO)cc1	-0.8	15.9	-0.4	1.1	-2.9	10.0	x	x
CCN(CC)c1ccc(C2Nc3cccc4cccc(c34)N2)c(O)c1	0.5	-10.5	4.0	-13.7	1.9	32.6*	3.2	29.1*
CC(=O)NC(Cc1ccccc1)C(C)=O (stereo unspecified)	0.2	15.6	-1.8	4.7	-3.3	10.0	x	x
COc1ccc(CN2C(=O)c3ccccc3C2=O)cc1C(=O)O	0.7	5.0	1.3	-4.6	-1.1	30.4*	3.3	-3.2
COc1ccc(CCNC(=O)CC2SC(=NCc3ccccc3OC)NC2=O)cc1 (stereo unspecified)	3.3	7.6	1.0	-2.4	-1.6	7.8	x	x
CCCCOc1ccc(C(NC(=O)OCC)NC(=O)OCC)cc1	-1.9	8.5	-0.2	0.6	-1.6	28.6*	-0.1	2.5
Cc1cc(Sc2ncnc(N)c2[N+](=O)[O-])ncn1	-1.3	14.1	-4.9	12.0	-2.7	38.2*	16.4*	36.1*
O=C(Nc1sc2c(c1C(=O)NCC1CCCO1)CCCC2)c1cccs1 (stereo unspecified)	0.6	-18.8	6.4	0.4	3.2	31.4*	3.4	15.2
